# Measured values from different studies.
# Protocols differ between the studies behind these lines.
# ASH1L: Histone-lysine N-methyltransferase ASH1L (ASH1L, Homo sapiens, UniProt Q9NR48)
# RET: Proto-oncogene tyrosine-protein kinase receptor Ret (RET, Homo sapiens, UniProt P07949)
# Nos2: Nitric oxide synthase, inducible (Nos2, Mus musculus, UniProt P29477)
# BAZ2A bromodomain: Bromodomain adjacent to zinc finger domain protein 2A, bromodomain (BAZ2A, Homo sapiens, UniProt Q9UIF9)
target,effect on,mode,method,tested at,measurement,value,SMILES
"Bifunctional epoxide hydrolase 2 (EPHX2, Homo sapiens, UniProt P34913)",enzyme activity,inhibitor,fluorescence,100 µM,inhibition,93.5%,O=C(CCCCCCCCc1ccc(O)cc1)c1c(O)cccc1O
ASH1L,thermal stability,,DSF,10 µM,ΔTm,1.2 °C,Cc1cc2c(cc1N1C(=O)c3cccc4c(Cl)ccc(c34)C1=O)n(C)c(=O)n2C
"Citron Rho-interacting kinase (CIT, Homo sapiens, UniProt O14578)",enzyme activity,inhibitor,,0.1 µM,inhibition,-4.1%,CC/C(=N\NC(=O)NCc1cccc(O)c1)c1ccc(O)c(C)c1O
ASH1L,thermal stability,,DSF,10 µM,ΔTm,0.31 °C,C[S+]([O-])c1ccc(-c2nc(-c3ccncc3)c(-c3ccc(F)cc3)[nH]2)cc1 (centres unmarked)
RET,enzyme activity,inhibitor,radiometric,10 µM,remaining activity,154%,CCOC(=O)N1CCN(c2nc(Nc3ccc(C)cc3)c3nn[nH]c3n2)CC1
"Serine/threonine-protein kinase LATS2 (LATS2, Homo sapiens, UniProt Q9NRM7)",enzyme activity,inhibitor,,0.1 µM,inhibition,1%,COc1cc(-c2cc(-c3ccc(N4CCNCC4)cc3)cnc2C)cc(OC)c1OC
Nos2,enzyme activity,inhibitor,,1 mM,inhibition,> 40%,O=c1cc(CCl)occ1O
RET,enzyme activity,inhibitor,radiometric,0.1 µM,remaining activity,104%,CC(=O)c1cccc(NC(=O)Nc2cc3c(cc2Oc2ccccc2)n(C)c(=O)n3C)c1
Nos2,enzyme activity,inhibitor,,1 mM,inhibition,> 40%,Cc1nc(O)nc(O)c1C
RET,enzyme activity,inhibitor,radiometric,0.1 µM,remaining activity,123%,O=C(Nc1ccc(NC(=O)c2ccco2)cc1C(F)(F)F)Nc1ccc(NC(=O)c2ccco2)cc1C(F)(F)F
"Stimulator of interferon genes protein (STING1, Homo sapiens, UniProt Q86WV6, H232R)",binding,,SPR,,kon,71000 M⁻¹ s⁻¹,CC(C)[C@@H]1NC(=O)[C@@H]2CCCN2C(=O)[C@H](Cc2ccccc2)NC(=O)CSC[C@@H](C(=O)N[C@@H](Cc2ccc(O)cc2)C(N)=O)NC(=O)[C@H](Cc2c[nH]c3ccccc23)NC(=O)[C@H](CCCCN)NC(=O)[C@H](Cc2ccccc2)N(C)C(=O)[C@H](Cc2ccccc2)NC1=O
RET,enzyme activity,inhibitor,radiometric,10 µM,remaining activity,99.9%,Cc1ccc(Nc2nc(N3CCN(C(=O)c4ccco4)CC3)nc3[nH]ncc23)cc1
"Phosphatidylinositol 5-phosphate 4-kinase type-2 gamma (PIP4K2C, Homo sapiens, UniProt Q8TBX8)",cell-free assay,,,20 µM,remaining signal,24%,Nc1ncnc2occ(-c3ccc(NC(=O)Nc4cc(C(F)(F)F)ccc4F)cc3)c12
RET,enzyme activity,inhibitor,radiometric,0.1 µM,remaining activity,114%,Cc1ccc2c(=O)c(C(=O)Nc3ccc(C)c(C)c3)cn(CC(=O)NC3CCCC3)c2n1
BAZ2A bromodomain,thermal stability,,DSF,10 µM,ΔTm,0.16 °C,Oc1ccc(-c2nc(-c3ccncc3)c(-c3ccc(F)cc3)[nH]2)cc1
"MAP/microtubule affinity-regulating kinase 4 (MARK4, Homo sapiens, UniProt Q96L34)",enzyme activity,inhibitor,radiometric,1 µM,remaining activity,3%,CN1CCc2cc(Nc3ncc(C4CC4)c(NCCCNC(=O)C4CCC4)n3)ccc2C1
BAZ2A bromodomain,binding,,competition with immobilised ligand,1 µM,remaining binding,71%,NS(=O)(=O)c1ccc(Nc2nc(-c3ccc(F)cc3)c3ccccc3n2)cc1
"Tyrosine-protein kinase JAK2 (JAK2, Homo sapiens, UniProt O60674)",enzyme activity,inhibitor,,1 µM,inhibition,3%,COc1cc2ncnc(Nc3ccc(Oc4ccccc4)c(C)c3C)c2cc1OC
RET,enzyme activity,inhibitor,radiometric,0.1 µM,remaining activity,116%,CC(=O)c1cccc(NC(=O)Cc2csc(NC(=O)Nc3cccc(Cl)c3)n2)c1
RET,thermal stability,,DSF,10 µM,ΔTm,11.6 °C,CO[C@]1(C(=O)N[C@@H](C)c2ccc(-n3cc(F)cn3)nc2)CC[C@H](c2nc(C)cc(Nc3cc(C)[nH]n3)n2)CC1
